Test results as given in ChEMBL document CHEMBL1132483, “Fused bicyclic Gly-Asp beta-turn mimics with specific affinity for GPIIb-IIIa” (J Med Chem, 1999).
One block for each compound: values may come before it.

Legend:
Homo sapiens [1] = organism: Homo sapiens; experiment: Concentration required to reduce ADP-induced platelet aggregation in platelet rich plasma by 50%.; format: functional
In short: (§1)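 Human platelet-rich plasma was incubated for 1 min with varying test concentrations or vehicle, then aggregation was triggered with ADP. The response was followed turbidimetrically. IC50 is the concentration cutting the aggregation response by 50%, averaged from at least two determinations, with average error ±16%.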

Homo sapiens [2] = organism: Homo sapiens; experiment: Concentration required to reduce ADP-induced platelet aggregation in platelet rich plasma by 50%; format: functional; in short: as §1
[3] = target: Integrin alpha-IIb/beta-3 (Homo sapiens, UniProt P05106+P08514); experiment: Inhibition of fibrinogen binding to purified human alpha IIb beta-3 integrin (GP IIb-IIIa); format: protein-complex assay
Integrin alpha-IIb/beta-3, sequence (P05106 27-788 limits assumed): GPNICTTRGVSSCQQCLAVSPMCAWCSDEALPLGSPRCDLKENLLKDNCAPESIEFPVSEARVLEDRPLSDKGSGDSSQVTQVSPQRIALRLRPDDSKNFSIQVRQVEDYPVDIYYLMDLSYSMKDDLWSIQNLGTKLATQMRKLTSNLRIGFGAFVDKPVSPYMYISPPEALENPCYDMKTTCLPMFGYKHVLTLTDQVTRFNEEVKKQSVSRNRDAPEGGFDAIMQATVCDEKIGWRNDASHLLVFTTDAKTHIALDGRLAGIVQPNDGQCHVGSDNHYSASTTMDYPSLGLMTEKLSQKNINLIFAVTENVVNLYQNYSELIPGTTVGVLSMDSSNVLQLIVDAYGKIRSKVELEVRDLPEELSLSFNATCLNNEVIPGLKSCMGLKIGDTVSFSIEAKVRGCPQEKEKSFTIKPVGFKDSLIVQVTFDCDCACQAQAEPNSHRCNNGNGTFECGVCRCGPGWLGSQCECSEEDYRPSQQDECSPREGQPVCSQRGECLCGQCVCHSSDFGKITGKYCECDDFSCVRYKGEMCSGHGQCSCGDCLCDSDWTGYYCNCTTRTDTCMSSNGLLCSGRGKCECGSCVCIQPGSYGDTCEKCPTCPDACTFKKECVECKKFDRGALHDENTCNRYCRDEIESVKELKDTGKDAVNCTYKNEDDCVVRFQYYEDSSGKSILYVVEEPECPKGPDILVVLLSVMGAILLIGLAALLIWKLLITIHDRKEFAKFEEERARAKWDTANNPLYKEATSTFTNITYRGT
Integrin alpha-IIb/beta-3, sequence (P08514 32-887 limits assumed): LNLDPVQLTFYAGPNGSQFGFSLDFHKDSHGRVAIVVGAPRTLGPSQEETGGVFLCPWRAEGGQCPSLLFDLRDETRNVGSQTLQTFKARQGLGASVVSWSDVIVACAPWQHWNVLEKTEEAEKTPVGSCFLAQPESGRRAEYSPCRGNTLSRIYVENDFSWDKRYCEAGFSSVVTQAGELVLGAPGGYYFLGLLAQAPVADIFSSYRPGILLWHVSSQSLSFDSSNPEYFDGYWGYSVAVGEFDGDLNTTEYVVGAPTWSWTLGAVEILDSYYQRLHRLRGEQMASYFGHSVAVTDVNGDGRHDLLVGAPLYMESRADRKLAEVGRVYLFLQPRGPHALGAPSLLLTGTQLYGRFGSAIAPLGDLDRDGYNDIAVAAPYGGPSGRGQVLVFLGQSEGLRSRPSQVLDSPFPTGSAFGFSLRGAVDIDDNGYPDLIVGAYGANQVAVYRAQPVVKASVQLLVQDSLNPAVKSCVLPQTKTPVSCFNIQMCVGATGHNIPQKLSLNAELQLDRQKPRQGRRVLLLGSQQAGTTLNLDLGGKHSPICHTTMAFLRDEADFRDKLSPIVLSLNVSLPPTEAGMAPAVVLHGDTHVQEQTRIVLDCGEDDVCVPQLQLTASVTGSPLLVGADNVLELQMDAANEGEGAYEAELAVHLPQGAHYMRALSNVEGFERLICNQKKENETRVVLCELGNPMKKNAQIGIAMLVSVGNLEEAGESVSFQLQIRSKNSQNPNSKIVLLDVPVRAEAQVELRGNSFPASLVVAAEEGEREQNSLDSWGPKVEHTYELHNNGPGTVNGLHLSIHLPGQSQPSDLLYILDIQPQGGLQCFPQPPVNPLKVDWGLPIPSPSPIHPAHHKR
Integrin alpha-IIb/beta-3, sequence (P08514 891-1039 limits assumed): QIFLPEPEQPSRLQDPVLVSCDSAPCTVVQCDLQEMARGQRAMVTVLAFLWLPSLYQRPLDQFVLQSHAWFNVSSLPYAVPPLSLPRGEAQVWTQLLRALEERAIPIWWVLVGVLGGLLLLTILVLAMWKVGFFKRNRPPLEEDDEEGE

[4] = Cmax (ng /mL) value after oral administration of 10 mg/kg in guinea pig.; format: ADME, organism-based, Cavia porcellus; parameters: dose 10 mg/kg, route oral; conditions: in vivo
In short: (§2)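 Guinea pigs were fasted overnight and given a single 10 mg/kg oral gavage dose, formulated at 3 mg/mL in 50% poly(ethylene glycol) 300. Blood was drawn under isoflurane anesthesia into 3.8% trisodium citrate (9:1). Plasma was assayed by HPLC. AUC covers the 0-5 h time course, and Cmax is the peak plasma level.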

[5] = AUC (ng h/mL) value after oral administration of 10 mg/kg in guinea pig.; format: ADME, organism-based, Cavia porcellus; parameters: dose 10 mg/kg, route oral; conditions: plasma; in short: as §2
[6] = Cmax(ng /mL)values after oral administration of 10 mg/kg in guinea pig.; format: ADME, organism-based, Cavia porcellus; parameters: dose 10 mg/kg, route oral; conditions: in vivo; in short: as §2
[7] = AUC(ng h/mL)values after oral administration of 10 mg/kg in guinea pig.; format: ADME, organism-based, Cavia porcellus; parameters: dose 10 mg/kg, route oral; conditions: plasma; in short: as §2
[8] = Cmax(ng /mL)values after oral administration of 10 mg/kg in rat.; format: ADME, organism-based; parameters: dose 10 mg/kg, route oral; conditions: in vivo
In short: (§3)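 Rats were fasted overnight and dosed once by oral gavage at 10 mg/kg, in vehicle of 50% poly(ethylene glycol) 300 at 3 mg/mL. Blood was collected under isoflurane into 3.8% trisodium citrate (9:1), and plasma was prepared for HPLC analysis. AUC refers to the sampled time course.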

[9] = AUC(ng h/mL)values after oral administration of 10 mg/kg in rat.; format: ADME, organism-based; parameters: dose 10 mg/kg, route oral; conditions: plasma; in short: as §3

IC50 [3]: 4200 nM
SMILES: N=C(N)c1ccc(COc2ccc3c(=O)n(CC(=O)O)ccc3c2)cc1

IC50 (Homo sapiens [2]): 2500 nM
IC50 [3]: 39 nM
SMILES: N=C(N)c1ccc(COc2ccc3c(c2)CCC(CC(=O)O)O3)cc1 (stereo unspecified)

IC50 [3]: 1200 nM
SMILES: N=C(N)c1ccc(COc2ccc3c(c2)CN(CC(=O)O)C3=O)cc1

IC50 [3]: 5000 nM
SMILES: N=C(N)c1ccc(COc2ccc(C(=O)NCC(=O)O)cc2)cc1

IC50 [3]: 5800 nM
SMILES: N=C(N)c1ccc(COc2ccc3c(c2)CC(=O)N(CC(=O)O)C3)cc1

IC50 [3]: 600 nM
SMILES: N=C(N)c1ccc(COc2ccc3c(c2)CCCN(CC(=O)O)C3=O)cc1

IC50 (Homo sapiens [2]): 450 nM
IC50 [3]: 27 nM
SMILES: N=C(N)c1ccc(COc2ccc3c(c2)CCC(CC(=O)O)C3=O)cc1 (stereo unspecified)

IC50 (Homo sapiens [2]): 33000 nM
IC50 [3]: 260 nM
SMILES: N=C(N)c1ccc(COc2ccc3c(c2)CCC(CC(=O)O)C3)cc1 (stereo unspecified)

IC50 (Homo sapiens [2]): 330 nM
SMILES: N=C(N)c1ccc(COc2ccc3c(c2)CCN(CC(=O)O)C3)cc1

The next lines start with the compound.

SMILES: N=C(N)c1ccc(C(=O)Nc2ccc3c(c2)CCC(CC(=O)O)C3=O)cc1 (stereo unspecified)
IC50 (Homo sapiens [1]): 0.02 µg/mL
IC50 (Homo sapiens [2]): 60 nM

SMILES: CCOC(=O)Cn1ccc2cc(NC(=O)c3ccc(C(=N)N)cc3)ccc2c1=O
Cmax [4]: 177 ng/mL
AUC [5]: 543 ng·h/mL

SMILES: CCOC(=O)Cc1cc2ccc(NC(=O)c3ccc(C(=N)N)cc3)cc2cn1
Cmax [4]: 469 ng/mL
AUC [5]: 1580 ng·h/mL

SMILES: N=C(N)c1ccc(C(=O)Nc2ccc3c(c2)CCC(CC(=O)O)C3)cc1 (stereo unspecified)
Cmax [6]: 252 ng/mL
AUC [7]: 903 ng·h/mL
IC50 (Homo sapiens [1]): 190 nM
IC50 (Homo sapiens [2]): 0.067 µg/mL

SMILES: CCOC(=O)CC1CCc2cc(NC(=O)c3ccc(C(=N)N)cc3)ccc2C1 (stereo unspecified)
Cmax [6]: 1170 ng/mL
Cmax [8]: 5060 ng/mL
AUC [7]: 3700 ng·h/mL
AUC [9]: 15900 ng·h/mL

SMILES: N=C(N)c1ccc(C(=O)Nc2ccc3c(c2)CCN(CC(=O)O)C3)cc1
IC50 (Homo sapiens [1]): 0.06 µg/mL
IC50 (Homo sapiens [2]): 170 nM

SMILES: CCOC(=O)CC1CCc2cc(NC(=O)c3ccc(C(=N)N)cc3)ccc2O1 (stereo unspecified)
Cmax [8]: 4850 ng/mL
AUC [9]: 14800 ng·h/mL

SMILES: CCOC(=O)CC1CCc2cc(NC(=O)c3ccc(C(=N)N)cc3)ccc2C1=O (stereo unspecified)
Cmax [6]: 1150 ng/mL
Cmax [8]: 3630 ng/mL
AUC [7]: 3990 ng·h/mL
AUC [9]: 11200 ng·h/mL

SMILES: N=C(N)c1ccc(C(=O)Nc2ccc3c(c2)CCN(CC(=O)O)C3=O)cc1
Cmax [6]: 126 ng/mL
AUC [7]: 400 ng·h/mL
IC50 (Homo sapiens [1]): 90 nM
IC50 (Homo sapiens [2]): 0.032 µg/mL

SMILES: N=C(N)c1ccc(C(=O)Nc2ccc3c(c2)CCC(CC(=O)O)O3)cc1 (stereo unspecified)
IC50 (Homo sapiens [1]): 0.027 µg/mL
IC50 (Homo sapiens [2]): 190 nM
IC50 [3]: 2 nM
